Calls of active or inactive are those of the source. No cut-off for these calls is given here.
Legend:
[1] = target: Tubulin (Homo sapiens) (UniProt P68371+Q9H4B7+P0DPH7+P68366+Q13509+Q71U36+P04350+Q3ZCM7+P07437+P68363+Q9BQE3+Q6PEY2+Q13885+Q9BVA1+Q9BUF5); assay: Inhibition of alpha-tubulin polymerization in human HT1080 cells assessed as disruption of microtubule structures at 100 nM after 4 hrs using Hoechst staining by fluorescence microscopic analysis; type: cell-based; conditions: HT-1080
[2] = test system: HCT-116; assay: Antiproliferative activity against human HCT116 cells after 72 hrs by cell counting kit analysis; type: functional, cell-based; conditions: HCT-116, 72 h
Procedure, shortened: (§1)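 Cells grown with compound for 72 h, then growth quantified by WST-1 Cell Counting Kit. Final concentrations 1, 10, 25, 50, 100 and 200 μM. All media had 10% FBS, 37 °C, 5% CO2. Read-out IC50.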

[3] = test system: SW-620; assay: Antiproliferative activity against human SW620 cells after 72 hrs by cell counting kit analysis; type: functional, cell-based; conditions: SW-620, 72 h; procedure, shortened: as §1
[4] = test system: SW480; assay: Antiproliferative activity against human SW480 cells after 72 hrs by cell counting kit analysis; type: functional, cell-based; conditions: SW480, 72 h; procedure, shortened: as §1
[5] = test system: SK-BR-3; assay: Antiproliferative activity against human SK-BR-3 cells after 72 hrs by cell counting kit analysis; type: functional, cell-based; conditions: SK-BR-3, 72 h; procedure, shortened: as §1
[6] = test system: MCF7; assay: Antiproliferative activity against human MCF7 cells after 72 hrs by cell counting kit analysis; type: functional, cell-based; conditions: MCF7, 72 h; procedure, shortened: as §1
[7] = test system: MDA-MB-231; assay: Antiproliferative activity against human MDA-MB-231 cells after 72 hrs by cell counting kit analysis; type: functional, cell-based; conditions: MDA-MB-231, 72 h; procedure, shortened: as §1
[8] = test system: HCT-116; assay: Cell cycle arrest in human HCT116 cells assessed as accumulation at sub-G1 phase at 40 uM after 24 hrs by FACS analysis (reference value: 6.2 %); type: functional
[9] = test system: HCT-116; assay: Cell cycle arrest in human HCT116 cells assessed as accumulation at G0/G1 phase at 40 uM after 24 hrs by FACS analysis (reference value: 76.5 %); type: functional
[10] = test system: HCT-116; assay: Cell cycle arrest in human HCT116 cells assessed as accumulation at G2/M phase at 40 uM after 24 hrs by FACS analysis (reference value: 10.9 %); type: functional
[11] = test system: HCT-116; assay: Cell cycle arrest in human HCT116 cells assessed as accumulation at S phase at 40 uM after 24 hrs by FACS analysis (reference value: 8.5 %); type: functional
[12] = test system: HCT-116; assay: Induction of apoptosis in human HCT116 cells at 40 uM after 24 hrs using FITC-TUNEL staining by flow cytometry; type: functional
Procedure, shortened: (§2)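 HCT116 at 1.0×10^6 per 60 mm dish, treated 24 or 48 h (0.4% DMSO control). Floating plus adherent cells assayed with DeadEnd Fluorometric TUNEL System, and FITC-TUNEL-positive percentage read by flow cytometry. Five independent experiments.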

[13] = test system: HCT-116; assay: Cell cycle arrest in human HCT116 cells assessed as increase of phosphorylated histone H3 at Ser10 level at 20 to 40 uM after 24 hrs by Western blotting; type: functional, cell-based
Procedure, shortened: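 HCT116 (1.0×10^6/dish) serum-starved 24 h, then treated 24 h in serum-free medium (0.4% DMSO control). Lysed 1 h at 0 °C in modified lysis buffer (pH 8.0, 1% NP-40). 7.5 µg protein run on SDS-PAGE and PVDF blot, probed for phospho-histone H3 Ser10 and total H3, ECL detection. Five independent experiments.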

[14] = test system: HCT-116; assay: Cell cycle arrest in human HCT116 cells assessed as increase of phosphorylated histone H3 at Ser10 level at 40 uM after 24 hrs using propidium iodide staining by flow cytometry (reference value: 1.4 %); type: functional
[15] = test system: HCT-116; assay: Induction of apoptosis in human HCT116 cells at 40 uM after 48 hrs using FITC-TUNEL staining by flow cytometry (reference value: 7.3 %); type: functional; procedure, shortened: as §2

Row | Structure (SMILES) | inhibition [1] | IC50 [2] | IC50 [3] | IC50 [4] | IC50 [5] | IC50 [6] | IC50 [7] | Activity [8] | Activity [9] | Activity [10] | Activity [11] | Activity [12] | Activity [13] | Activity [14] | Activity [15]
1 | CC(=O)O[C@H]1C(=O)[C@@]2(C)[C@H]([C@H](OC(=O)c3ccccc3)[C@]3(O)C[C@H](OC(=O)[C@H](O)[C@@H](NC(=O)c4ccccc4)c4ccccc4)C(C)=C1C3(C)C)[C@]1(OC(C)=O)CO[C@@H]1C[C@@H]2O | inactive |  |  |  |  |  |  |  |  |  |  |  |  |  | 
2 | CCc1ccc(C(=O)Nc2ccccc2)cc1 |  | > 100 µM | > 100 µM | > 100 µM | > 100 µM | > 100 µM | > 100 µM |  |  |  |  |  |  |  | 
3 | O=C(Oc1ccccc1)c1ccc(CO[N+](=O)[O-])cc1 |  | 17.9 µM | 16.9 µM | 80.7 µM | 50.1 µM | > 100 µM | 47.7 µM |  |  |  |  |  |  |  | 
4 | O=C(Nc1ccccc1)c1ccc(CO)cc1 |  | 24.8 µM | > 100 µM | > 100 µM | 9.8 µM | > 100 µM | > 100 µM |  |  |  |  |  |  |  | 
5 | O=C(Nc1ccccc1)c1ccc(CCl)cc1 |  | 1.2 µM | 0.8 µM | 0.9 µM | 0.7 µM | 54.3 µM | 0.8 µM |  |  |  |  |  |  |  | 
6 | O=C(Nc1ccccc1OC(=O)c1ccc(CCl)cc1)c1ccc(CCl)cc1 |  | 0.6 µM | 0.8 µM | 6.9 µM | 0.6 µM | 58.1 µM | 0.8 µM |  |  |  |  |  |  |  | 
7 | CC(=O)Oc1ccccc1C(=O)Oc1ccc(CO[N+](=O)[O-])cc1 |  | 68 µM | 15.1 µM | 19.1 µM | 30.5 µM | > 100 µM | 14.4 µM | 15.3% | 53.7% | 12% | 18.8% | 4% | inactive | 1.7% | 3.6%
